Measured values as given in ChEMBL document CHEMBL1141960, “Synthesis and evaluation of novel 8,6-fused bicyclic peptidomimetic compounds as interleukin-1beta converting enzyme inhibitors” (Bioorg Med Chem Lett, 2005).

What was measured:
Caspase-1 = target: T1, Caspase-1 (Homo sapiens, UniProt P29466); assay: Inhibitory activity against Caspase 1
T1 sequence (P29466 whole entry): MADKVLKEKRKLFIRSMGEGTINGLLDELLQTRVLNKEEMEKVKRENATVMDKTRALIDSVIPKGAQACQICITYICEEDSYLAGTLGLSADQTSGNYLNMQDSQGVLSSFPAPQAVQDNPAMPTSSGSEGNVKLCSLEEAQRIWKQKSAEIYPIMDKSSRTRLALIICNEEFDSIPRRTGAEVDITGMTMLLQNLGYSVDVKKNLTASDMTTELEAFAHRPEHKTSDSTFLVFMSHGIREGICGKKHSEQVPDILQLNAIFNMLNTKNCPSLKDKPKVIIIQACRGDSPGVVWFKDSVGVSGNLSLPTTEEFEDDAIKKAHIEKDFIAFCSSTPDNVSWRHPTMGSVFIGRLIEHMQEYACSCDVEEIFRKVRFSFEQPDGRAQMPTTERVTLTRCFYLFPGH

Caspase-3 = target: T2, Caspase-3 (Homo sapiens, UniProt P42574); assay: Inhibitory activity against Caspase 3
T2 sequence (P42574 whole entry): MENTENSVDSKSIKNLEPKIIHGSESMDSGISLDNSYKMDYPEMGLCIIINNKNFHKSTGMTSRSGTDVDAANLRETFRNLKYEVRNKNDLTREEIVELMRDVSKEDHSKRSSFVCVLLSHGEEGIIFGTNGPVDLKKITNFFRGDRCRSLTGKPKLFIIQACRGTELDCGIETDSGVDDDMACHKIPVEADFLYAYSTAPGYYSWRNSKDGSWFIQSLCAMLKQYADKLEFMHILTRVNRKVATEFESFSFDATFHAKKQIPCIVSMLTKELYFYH

Caspase-8 = Caspase-8 (Homo sapiens, UniProt Q14790); assay: Inhibitory activity against Caspase 8
THP-1 = assay: Inhibitory activity in THP1 whole cell assay measuring IL1-beta production; assay type: functional, cell-based; conditions: Homo sapiens
Outline: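 Human monocytic THP-1 cells, 2 × 10^6/ml in RPMI 1640, preincubated 15 min with compound added from DMSO solutions (test range 1 nM to 10 μM) or without, then stimulated with LPS 1 μg/ml for 4 h total; cells spun down and IL-1β released into conditioned medium quantified by ELISA.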

Chain of Caspase-8 (Q14790 217-374 limits assumed): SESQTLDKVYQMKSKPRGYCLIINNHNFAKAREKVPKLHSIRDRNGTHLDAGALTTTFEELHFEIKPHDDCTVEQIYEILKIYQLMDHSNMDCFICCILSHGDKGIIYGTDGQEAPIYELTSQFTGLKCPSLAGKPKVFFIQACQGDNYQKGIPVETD
Chain of Caspase-8 (Q14790 385-479 limits assumed): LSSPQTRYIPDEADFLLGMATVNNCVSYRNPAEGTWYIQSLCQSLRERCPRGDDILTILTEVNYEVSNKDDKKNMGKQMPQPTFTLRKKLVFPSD

Compound	IC50 (Caspase-1)	IC50 (Caspase-3)	IC50 (Caspase-8)	IC50 (THP-1)
O=C1C[C@H](NC(=O)[C@@H]2COC[C@@H]3C/C=C\C[C@H](NC(=O)c4ccccc4C(F)(F)F)C(=O)N32)C(O)O1 (stereo partly specified)	50 nM	> 10000 nM	670 nM	–
O=C1C[C@H](NC(=O)[C@@H]2CN(C(=O)Nc3ccccc3)C[C@@H]3CCCC[C@H](NC(=O)c4ccccc4)C(=O)N32)C(O)O1 (stereo partly specified)	5 nM	> 10000 nM	601 nM	1690 nM
O=C1C[C@H](NC(=O)[C@@H]2CN(C(=O)c3ccccc3)C[C@@H]3CCCC[C@H](NC(=O)c4ccccc4)C(=O)N32)C(O)O1 (stereo partly specified)	7 nM	8070 nM	38 nM	1420 nM
CS(=O)(=O)N1C[C@@H]2CCCC[C@H](NC(=O)c3ccccc3)C(=O)N2[C@H](C(=O)N[C@H]2CC(=O)OC2O)C1 (stereo partly specified)	6 nM	> 10000 nM	384 nM	174 nM
O=C1C[C@H](NC(=O)[C@@H]2COC[C@@H]3C/C=C\C[C@H](NC(=O)c4cccc(C(F)(F)F)c4)C(=O)N32)C(O)O1 (stereo partly specified)	9 nM	> 10000 nM	4190 nM	132 nM
O=C1C[C@H](NC(=O)[C@@H]2COC[C@@H]3C/C=C\C[C@H](NC(=O)c4ccc(Cl)cc4)C(=O)N32)C(O)O1 (stereo partly specified)	74 nM	> 10000 nM	3770 nM	–
CC(=O)N1C[C@@H]2CCCC[C@H](NC(=O)c3ccccc3)C(=O)N2[C@H](C(=O)N[C@H]2CC(=O)OC2O)C1 (stereo partly specified)	6 nM	> 10000 nM	481 nM	1260 nM
O=C1C[C@H](NC(=O)[C@@H]2CNC[C@@H]3CCCC[C@H](NC(=O)c4ccccc4)C(=O)N32)C(O)O1 (stereo partly specified)	10 nM	> 10000 nM	384 nM	245 nM
CN1C[C@@H]2CCCC[C@H](NC(=O)c3ccccc3)C(=O)N2[C@H](C(=O)N[C@H]2CC(=O)OC2O)C1 (stereo partly specified)	5 nM	> 10000 nM	247 nM	1820 nM
O=C1C[C@H](NC(=O)[C@@H]2COC[C@@H]3C/C=C\C[C@H](NC(=O)c4nccc5ccccc45)C(=O)N32)C(O)O1 (stereo partly specified)	3 nM	> 10000 nM	1590 nM	182 nM
O=C1C[C@H](NC(=O)[C@@H]2COC[C@@H]3C/C=C\C[C@H](NC(=O)c4ccccc4Cl)C(=O)N32)C(O)O1 (stereo partly specified)	33 nM	> 10000 nM	448 nM	–
O=C1C[C@H](NC(=O)[C@@H]2COC[C@@H]3C/C=C\C[C@H](NC(=O)c4ccccc4)C(=O)N32)C(O)O1 (stereo partly specified)	130 nM	> 10000 nM	7900 nM	–
O=C1C[C@H](NC(=O)[C@@H]2COC[C@@H]3C/C=C\C[C@H](NC(=O)c4ccc(C(F)(F)F)cc4)C(=O)N32)C(O)O1 (stereo partly specified)	135 nM	> 10000 nM	6450 nM	–
O=C1C[C@H](NC(=O)[C@@H]2COC[C@@H]3C/C=C\C[C@H](NC(=O)c4cc5ccccc5s4)C(=O)N32)C(O)O1 (stereo partly specified)	3 nM	> 10000 nM	1600 nM	57 nM
O=C1C[C@H](NC(=O)[C@@H]2COC[C@@H]3C/C=C\C[C@H](NC(=O)c4cccc(Cl)c4)C(=O)N32)C(O)O1 (stereo partly specified)	7 nM	> 10000 nM	1550 nM	118 nM

Continued by falling IC50 (Caspase-1), values first:

IC50 (Caspase-1)	IC50 (Caspase-3)	IC50 (Caspase-8)	IC50 (THP-1)	Compound
3 nM	> 10000 nM	2590 nM	62 nM	O=C1C[C@H](NC(=O)[C@@H]2COC[C@@H]3C/C=C\C[C@H](NC(=O)c4ccc5ccccc5c4)C(=O)N32)C(O)O1 (stereo partly specified)
2 nM	> 10000 nM	106 nM	159 nM	O=C1C[C@H](NC(=O)[C@@H]2CN(S(=O)(=O)c3ccccc3)C[C@@H]3CCCC[C@H](NC(=O)c4ccccc4)C(=O)N32)C(O)O1 (stereo partly specified)
1 nM	> 10000 nM	429 nM	178 nM	O=C1C[C@H](NC(=O)[C@@H]2COC[C@@H]3CCCC[C@H](NC(=O)c4cc5ccccc5s4)C(=O)N32)C(O)O1 (stereo partly specified)
1 nM	> 10000 nM	595 nM	156 nM	O=C1C[C@H](NC(=O)[C@@H]2CNC[C@@H]3CCCC[C@H](NC(=O)c4nccc5ccccc45)C(=O)N32)C(O)O1 (stereo partly specified)
1 nM	3260 nM	13 nM	125 nM	O=C1C[C@H](NC(=O)[C@@H]2CN(C(=O)OCc3ccccc3)C[C@@H]3C/C=C\C[C@H](NC(=O)c4ccccc4)C(=O)N32)C(O)O1 (stereo partly specified)
1 nM	> 10000 nM	917 nM	168 nM	CS(=O)(=O)N1C[C@@H]2CCCC[C@H](NC(=O)c3nccc4ccccc34)C(=O)N2[C@H](C(=O)N[C@H]2CC(=O)OC2O)C1 (stereo partly specified)
1 nM	> 10000 nM	506 nM	75 nM	O=C1C[C@H](NC(=O)[C@@H]2CNC[C@@H]3CCCC[C@H](NC(=O)c4ccc5ccccc5c4)C(=O)N32)C(O)O1 (stereo partly specified)
1 nM	> 10000 nM	264 nM	101 nM	O=C1C[C@H](NC(=O)[C@@H]2COC[C@@H]3CCCC[C@H](NC(=O)c4nccc5ccccc45)C(=O)N32)C(O)O1 (stereo partly specified)
1 nM	> 10000 nM	911 nM	60 nM	O=C1C[C@H](NC(=O)[C@@H]2COC[C@@H]3CCCC[C@H](NC(=O)c4ccc5ccccc5c4)C(=O)N32)C(O)O1 (stereo partly specified)
1 nM	> 10000 nM	283 nM	46 nM	CS(=O)(=O)N1C[C@@H]2CCCC[C@H](NC(=O)c3ccc4ccccc4c3)C(=O)N2[C@H](C(=O)N[C@H]2CC(=O)OC2O)C1 (stereo partly specified)
1 nM	> 10000 nM	50 nM	153 nM	O=C1C[C@H](NC(=O)[C@@H]2CN(S(=O)(=O)c3ccccc3)C[C@@H]3CCCC[C@H](NC(=O)c4ccc5ccccc5c4)C(=O)N32)C(O)O1 (stereo partly specified)
1 nM	> 10000 nM	160 nM	87 nM	O=C1C[C@H](NC(=O)[C@@H]2CN(S(=O)(=O)c3ccccc3)C[C@@H]3CCCC[C@H](NC(=O)c4nccc5ccccc45)C(=O)N32)C(O)O1 (stereo partly specified)
1 nM	4850 nM	5 nM	106 nM	O=C1C[C@H](NC(=O)[C@@H]2CN(C(=O)OCc3ccccc3)C[C@@H]3C/C=C\C[C@H](NC(=O)c4ccc5ccccc5c4)C(=O)N32)C(O)O1 (stereo partly specified)
1 nM	> 10000 nM	4 nM	154 nM	O=C1C[C@H](NC(=O)[C@@H]2CN(C(=O)OCc3ccccc3)C[C@@H]3C/C=C\C[C@H](NC(=O)c4nccc5ccccc45)C(=O)N32)C(O)O1 (stereo partly specified)
